Measurements as given in BindingDB's records for doi:10.1021/jm001008m (University of The Saarland, 2000).

Experiments:
[1] = target: T1, Steroid 17-alpha-hydroxylase/17,20 lyase (Rattus norvegicus, UniProt P11715); assay: Evaluated for the inhibitory activity towards Cytochrome P450 17 rat enzyme using testicular microsome at 25 uM of substrate (progesterone)
T1 sequence (P11715 whole entry): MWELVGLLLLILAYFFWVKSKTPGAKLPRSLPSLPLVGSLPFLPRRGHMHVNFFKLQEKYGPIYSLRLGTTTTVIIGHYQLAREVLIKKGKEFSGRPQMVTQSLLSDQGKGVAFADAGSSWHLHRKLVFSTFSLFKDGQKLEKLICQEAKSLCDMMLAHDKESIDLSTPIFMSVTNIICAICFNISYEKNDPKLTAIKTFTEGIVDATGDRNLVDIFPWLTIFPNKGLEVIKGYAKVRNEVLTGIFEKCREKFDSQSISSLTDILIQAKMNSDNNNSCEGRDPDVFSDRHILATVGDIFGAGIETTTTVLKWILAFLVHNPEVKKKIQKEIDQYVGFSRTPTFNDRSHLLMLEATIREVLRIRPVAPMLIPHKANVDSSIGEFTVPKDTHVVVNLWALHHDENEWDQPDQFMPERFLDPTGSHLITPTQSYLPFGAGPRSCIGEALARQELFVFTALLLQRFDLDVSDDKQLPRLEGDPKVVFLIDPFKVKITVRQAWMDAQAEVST
How it was run: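 Testicular microsomes (human for human enzyme, rat for rat enzyme) incubated with progesterone substrate at 25 µM; product measured by RP-HPLC with UV detection. IC50 = concentration giving 50% inhibition, mean of at least two experiments.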

[2] = target: T2, 3-oxo-5-alpha-steroid 4-dehydrogenase 2 (Homo sapiens, UniProt P31213); assay: Evaluated for the inhibitory activity against human steroid 5-alpha-reductase type 2 from human BPH tissue at 210 nM of testosterone
T2 sequence (P31213 whole entry): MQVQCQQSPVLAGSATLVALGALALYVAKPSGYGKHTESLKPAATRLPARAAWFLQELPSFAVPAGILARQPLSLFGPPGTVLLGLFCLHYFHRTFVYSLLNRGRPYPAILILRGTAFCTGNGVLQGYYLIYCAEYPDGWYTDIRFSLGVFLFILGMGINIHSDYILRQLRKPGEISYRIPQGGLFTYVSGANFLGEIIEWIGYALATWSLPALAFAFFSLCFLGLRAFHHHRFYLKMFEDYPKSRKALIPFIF
How it was run: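 Enzyme from prostate homogenate of BPH patients, assayed at pH 5.5 with radiolabeled testosterone at 210 nM; product separated by HPLC. IC50 taken as inhibitor concentration giving 50% inhibition; mean of at least two experiments.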

[3] = target: T3, Steroid 17-alpha-hydroxylase/17,20 lyase (Homo sapiens, UniProt P05093); assay: Evaluated for the inhibitory activity towards Cytochrome P450 17 human enzyme using testicular microsome at 25 uM of substrate (progesterone)
T3 sequence (P05093 whole entry): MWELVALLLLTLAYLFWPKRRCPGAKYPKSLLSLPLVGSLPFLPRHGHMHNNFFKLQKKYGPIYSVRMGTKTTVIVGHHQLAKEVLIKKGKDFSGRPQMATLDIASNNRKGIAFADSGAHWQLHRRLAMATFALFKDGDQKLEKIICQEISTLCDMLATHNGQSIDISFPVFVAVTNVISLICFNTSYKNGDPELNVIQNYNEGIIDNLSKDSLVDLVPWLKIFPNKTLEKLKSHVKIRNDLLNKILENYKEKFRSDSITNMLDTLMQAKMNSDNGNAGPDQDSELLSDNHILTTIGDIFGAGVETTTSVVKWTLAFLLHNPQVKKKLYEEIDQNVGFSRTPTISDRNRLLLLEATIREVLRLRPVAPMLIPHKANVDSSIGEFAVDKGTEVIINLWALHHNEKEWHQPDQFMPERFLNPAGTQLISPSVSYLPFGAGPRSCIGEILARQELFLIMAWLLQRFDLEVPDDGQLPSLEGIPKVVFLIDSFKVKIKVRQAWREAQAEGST

IC50 [1]: > 125000 nM
IC50 [2]: 580 nM
IC50 [3]: > 2500 nM
SMILES: CC(N=O)[C@H]1CCC2C3CCC4=CC(=O)CCC4(C)C3CCC21C (stereo partly drawn) [17-(1-Hydroxyimino-ethyl)-10,13-dimethyl-1,2,6,7,8,9,10,11,12,13,14,15,16,17-tetradecahydro-cyclopenta[a]phenanthren-3-one]
